The target of assay [1] is T1, PpKAI2-like H (Physcomitrium patens, UniProt A9SG07). In words: Fluorescence-based equilibrium microdialysis, KAR1 binding. Set-up: species or system Physcomitrella patens.
Assay [2] concerns PpKAI2-like D. The assay is described as above. Set-up: species or system Physcomitrella patens.
The target in assay [3] is T2, PpKAI2-like C (Physcomitrium patens, UniProt A9SKF7). The description is as above. Set-up: species or system Physcomitrella patens.
The subject of assay [4] is PpKAI2-like E SDIDSM166TDIHDE. Described as above. Set-up: species or system Physcomitrella patens. The conditions noted are these: loop-swap PpKAI2-like E SDIDSM166TDIHDE.
The target in a further assay is AtKAI2. The conditions noted are these: read-out: published affinity, ref Guo et al., 2013; cited from earlier work.
The subject of assay [5] is PpKAI2-like E. In words: Fluorescence-based equilibrium microdialysis, KAR1 binding. Set-up: species or system Physcomitrella patens.
In another assay the target is PpKAI2-like K. Described as above. Set-up: species or system Physcomitrella patens.
The test system of assay [6] is Physcomitrella caulonema growth. The settings on record: ref Hoffmann et al., 2014; cited from earlier work.
Another assay has as its target PpKAI2-like L. In words: Fluorescence-based equilibrium microdialysis, KAR1 binding. Set-up: species or system Physcomitrella patens.
For a further assay, the system named is PpKAI2-like B. The assay is described as above. Set-up: species or system Physcomitrella patens.
The test system of assay [7] is PpKAI2-like H TDIHDE167SDIDSM. The assay is described as above. Set-up: species or system Physcomitrella patens. The conditions noted are these: loop-swap PpKAI2-like H TDIHDE167SDIDSM.
Assay [8] relates to PpKAI2-like H TDIHDE167SDIDSM. In words: Differential scanning fluorimetry. The assay is classed as binding, Physcomitrella patens. The conditions noted are these: loop-swap PpKAI2-like H TDIHDE167SDIDSM.
The test system of assay [9] is PpKAI2-like E. Type of assay: biochemical, Physcomitrella patens. The conditions noted are these: 1 μM PpKAI2-like E, 1 mM substrate, 3 h, room temperature.
Assay [10] relates to PpKAI2-like E. In words: Mass spectrometry of protein for D ring modification. The settings on record: PpKAI2-like E incubated with ligand. Type of assay: biochemical, Physcomitrella patens.
Assay [11] concerns the target T1, PpKAI2-like H. In words: Differential scanning fluorimetry. Type of assay: binding, Physcomitrella patens. The settings on record: PpKAI2-like H wild-type. (In general: In DSF a fluorescence change marks the thermal transition of the protein.)
Assay [12] relates to PpKAI2-like E SDIDSM166TDIHDE. In words: Differential scanning fluorimetry. The assay is classed as binding, Physcomitrella patens. The settings on record: loop-swap PpKAI2-like E SDIDSM166TDIHDE.
The test system of assay [13] is PpKAI2-like D. In words: Mass spectrometry of protein for D ring modification. The assay is classed as biochemical, Physcomitrella patens. The settings on record: PpKAI2-like D incubated with ligand.
In assay [14] the target is T2, PpKAI2-like C. Type of assay: biochemical, Physcomitrella patens. The settings on record: 1 μM PpKAI2-like C, 1 mM substrate, 3 h, room temperature.
For assay [15], the system named is PpKAI2-like E. In words: Differential scanning fluorimetry. The assay is classed as binding, Physcomitrella patens.
Assay [16] relates to PpKAI2-like D. The assay is classed as biochemical, Physcomitrella patens. The conditions noted are these: 1 μM PpKAI2-like D, 1 mM substrate, 3 h, room temperature.
The test system of assay [17] is PpKAI2-like D. In words: Differential scanning fluorimetry. Type of assay: binding, Physcomitrella patens.
In assay [18] the target is T2, PpKAI2-like C. In words: Differential scanning fluorimetry. Type of assay: binding, Physcomitrella patens.
In assay [19] the target is T2, PpKAI2-like C. In words: Mass spectrometry of protein for D ring modification. Type of assay: biochemical, Physcomitrella patens. The settings on record: PpKAI2-like C incubated with ligand.
Assay [20] concerns the target PpKAI2-like E S166D S170D. In words: Isothermal titration calorimetry of. Type of assay: binding, Physcomitrella patens. The settings on record: ITC. The method in brief: (§1)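 GST-fused protein (wild-type or point mutant) was expressed in E. coli BL21-CodonPlus-RIL, HRV3-cleaved on glutathione resin, then size-excluded in 20 mM Tris-HCl, 30 mM NaCl, 1 mM TCEP, pH 7.7. Protein at 1800 μM was titrated into 40 μM racemic GR24 over 20 injections spaced 240 s apart. Data were fitted to a one-site binding model.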

A further assay concerns the target T3, PpKAI2-like E S166A (Physcomitrium patens, UniProt A9ST85, S166A).
T3 sequence (A9ST85 1-270 S166A): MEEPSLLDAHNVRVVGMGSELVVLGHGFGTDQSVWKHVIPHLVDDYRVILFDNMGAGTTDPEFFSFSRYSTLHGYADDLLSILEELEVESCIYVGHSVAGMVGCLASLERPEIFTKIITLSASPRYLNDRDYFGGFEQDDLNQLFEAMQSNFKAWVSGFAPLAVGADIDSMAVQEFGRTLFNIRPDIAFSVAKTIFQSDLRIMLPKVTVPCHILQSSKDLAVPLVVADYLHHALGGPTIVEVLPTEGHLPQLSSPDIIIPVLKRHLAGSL
In words: Isothermal titration calorimetry of. Type of assay: binding, Physcomitrella patens. The method in brief: as §1
(In general: ITC needs no label: the signal is the heat of the interaction.)

The subject of a further assay is DAD2. The settings on record: Petunia paralog DAD2; ref Hamiaux et al., 2012; cited from earlier work.
The next assay has as its system D14. The settings on record: Arabidopsis D14; ref Zhao et al., 2013; cited from earlier work.

In the case of `Cc1c2ccocc-2oc1=O` [KAR1], the Kd at PpKAI2-like H [1] is 6.7 µM; on AtKAI2, 9 µM; at PpKAI2-like K, 7.7 µM; on PpKAI2-like L it was 5.2 µM. The KAR1 binding result with PpKAI2-like D [2] is “unable to detect KAR1 binding”; at PpKAI2-like C [3] it was “unable to detect KAR1 binding”; in assay [4] it was “weak binding”; with PpKAI2-like E [5], “unable to detect KAR1 binding”; with PpKAI2-like B it was “do not bind”; in [7], “lost KAR1 binding ability”. In assay [6], the “effect on Physcomitrella caulonema growth” value is recorded as “not found any effect”.

For the compound (−)-5-deoxystrigol, the “affinity (DSF)” value is reported as “weak affinity” in [8] and “reduced compared to wild-type” in assay [12]. In addition, the “degradation of intact substrate mass” value in the assay on PpKAI2-like E [9], at PpKAI2-like C [14] and in the assay with PpKAI2-like D [16] was “loss of intact (−)-5-deoxystrigol mass” each time. The “D ring modification of active site histidine” value in the assay with PpKAI2-like E [10], with PpKAI2-like D [13] and at PpKAI2-like C [19] was 96 Da mass of the D ring to be attached to the active site histidines in each case. At PpKAI2-like H [11], the “binding / interaction (DSF)” value was “no binding observed”. Moreover, the “change of protein melting point (DSF)” value with PpKAI2-like E [15], in the assay with PpKAI2-like D [17] and at PpKAI2-like C [18] was “absolute preference” in each case.

On to (+)-4-deoxyorobanchol, for which the “change of protein melting point (DSF)” value in the assay on PpKAI2-like E [15], with PpKAI2-like D [17] and at PpKAI2-like C [18] was “unable to detect a change in melting points” in each case.

Turning to `CC1=CC(O/C=C2/C(=O)OC3c4ccccc4CC23)OC1=O` (racemic) [(±)-GR24], the “binding of (±)-GR24” value in [20] is listed as “unable to detect binding”. Further, the figures for the “affinity (DSF)” value in assay [8] and in assay [12] were “weak affinity” and “reduced compared to wild-type”, respectively. This compound also displayed a Kd at PpKAI2-like E S166A of 81 µM. Also, the turnover rate was 3 (±)-GR24 molecules/hr with DAD2 and 1 (±)-GR24 molecule/3 min with D14. In addition, the “binding / interaction (DSF)” value at PpKAI2-like H [11] is recorded as “no binding observed”. Moreover, the “change of protein melting point (DSF)” value is listed as “strongest shift of the protein melting point” with PpKAI2-like E [15], “destabilization” with PpKAI2-like D [17] and “destabilization” on PpKAI2-like C [18].

With `CC1=CC(O/C=C(C)\C=C\C2=C(C)CCCC2(C)C)OC1=O` (racemic) [rac-carlactone], at PpKAI2-like H [11], the “binding / interaction (DSF)” value is “unable to detect any interaction”. Also, the “change of protein melting point (DSF)” value in the assay on PpKAI2-like E [15], in the assay on PpKAI2-like D [17] and on PpKAI2-like C [18] was “unable to detect any interaction” each time.

With (+)-5-deoxystrigol, the “degradation of intact substrate mass” value in the assay on PpKAI2-like E [9], on PpKAI2-like C [14] and in the assay with PpKAI2-like D [16] was “did not observe any effect” each time. Moreover, the “D ring modification of active site histidine” value in the assay with PpKAI2-like E [10], with PpKAI2-like D [13] and at PpKAI2-like C [19] was “unable to detect the modification” throughout. Further, the “change of protein melting point (DSF)” value in the assay with PpKAI2-like E [15], in the assay on PpKAI2-like D [17] and at PpKAI2-like C [18] was “unable to detect a change in melting points” throughout.

As to (−)-4-deoxyorobanchol, the “change of protein melting point (DSF)” value in the assay on PpKAI2-like E [15], in the assay on PpKAI2-like D [17] and on PpKAI2-like C [18] was “unable to detect a change in melting points” each time.

These data come from paper PMC7233462 (Cell reports, 2019).
